Assay results as given in ChEMBL document CHEMBL3259725, “Synthesis of stable aromatic and heteroaromatic sulfonyl-amidoximes and evaluation of their antioxidant and lipid peroxidation activity” (Eur J Med Chem, 2014).
Active and inactive are the calls of the source. The rule behind the calls is not given here.

Assays:
Type in all cases: functional
[1] = system: Radical scavenging activity; assay: Antioxidant activity assessed as reduction of DPPH free radical formation at 100 uM after 60 mins relative to control; set-up: scale not given: the % may be the effect or the level left
In short: (§1)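 Compounds at a final 100 concentration were mixed with the stable radical DPPH, using ethanol as the control solution. Absorbance at 517 nm was read after 20 and 60 min at room temperature. Each assay was run at least in triplicate.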

[2] = system: Radical scavenging activity; assay: Antioxidant activity assessed as reduction of DPPH free radical formation at 100 uM after 20 mins relative to control; set-up: scale not given: the % may be the effect or the level left; in short: as §1
[3] = Antioxidant activity assessed as inhibition of Fe3+/ascorbic acid-induced hydroxyl radical formation by measuring DMSO-induced formaldehyde production at 100 uM after 30 mins relative to control
In short: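 Hydroxyl radicals were generated by Fe3+/ascorbic acid in 50 mM phosphate buffer, pH 7.4, containing 0.1 mM EDTA and 33 mM DMSO, with compounds at 0.1 mM. Radical yield was measured as formaldehyde formed from DMSO oxidation, determined by the Nash method.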

[4] = Antioxidant activity assessed as inhibition of AAPH-induced linoleic acid peroxidation at 100 uM by UV spectrophotometric analysis relative to control
In short: (§2)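 Linoleic acid dispersion (16 mM stock) in 0.05 M phosphate buffer, pH 7.4, pre-equilibrated at 37 °C. Oxidation was started with AAPH (40 mM stock solution) as radical initiator, with test compound added in DMSO. Conjugated diene hydroperoxide formation was followed as the rise in absorbance at 234 nm at 37 °C. The control contained the same level of DMSO without antioxidant.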

[5] = Antioxidant activity assessed as inhibition of AAPH-induced linoleic acid peroxidation by UV spectrophotometric analysis; in short: as §2

| Structure (SMILES) | Activity [1] | Activity [2] | inhibition [3] | inhibition [4] | IC50 [5] [µM] |
| --- | --- | --- | --- | --- | --- |
| N=C(NOS(=O)(=O)c1ccccc1)c1ccccn1 | inactive | 4% | 32% | 30% |  |
| CCCCCCCCCCCCCCCCS(=O)(=O)O/N=C(\N)c1ccncc1 | 21% | 14% | inactive | 12% |  |
| Cc1ccc(S(=O)(=O)O/N=C(\N)c2cccnc2)cc1 | 41% | 34% | 95% | 43% |  |
| Cc1c(C)c2c(c(C)c1O)CCC(C)(C(=O)O)O2 (stereo unspecified) [TROLOX] |  |  | 88% |  | 55 |
| N/C(=N\OS(=O)(=O)c1ccc([N+](=O)[O-])cc1)c1cccnc1 | 11% | 8% | 18% |  | 85 |
| CCCS(=O)(=O)O/N=C(\N)c1cccnc1 | 27% | 23% | 63% | 16% |  |
| NC(=NO)c1ccncc1 | 7% | 3% | 87% | inactive |  |
| N/C(=N\O)c1cccnc1 | 15% | 12% | 60% | inactive |  |
| N=C(NOS(=O)(=O)c1ccccc1)c1ccncc1 | 11% | 2% | 44% | 22% |  |
| Cc1ccc(S(=O)(=O)O/N=C(\N)c2ccncc2)cc1 | inactive | inactive | 32% | inactive |  |
| CCCCCCCCCCS(=O)(=O)O/N=C(\N)c1cccnc1 | 24% | 20% | 72% | 33% |  |
| CCCCCCCCCCS(=O)(=O)O/N=C(\N)c1ccc([N+](=O)[O-])cc1 | 12% | 3% | 48% | inactive |  |
| Cc1ccc(S(=O)(=O)O/N=C(\N)c2ccc([N+](=O)[O-])cc2)cc1 | 11% | 10% | 78% | 25% |  |
| N/C(=N\OS(=O)(=O)c1ccc([N+](=O)[O-])cc1)c1ccccn1 | 32% | 32% | 98% |  | 72 |
| N=C(NOS(=O)(=O)c1ccccc1)c1cccnc1 | 25% | 24% | 28% | 21% |  |
| CCCCCCCCCCS(=O)(=O)O/N=C(\N)c1ccccn1 | 10% | 11% | 79% | 46% |  |
| CCCCCCCCCCCCCCCCS(=O)(=O)O/N=C(\N)c1ccc([N+](=O)[O-])cc1 | 24% | 21% | 100% | 3% |  |
| CCCCCCCCCCS(=O)(=O)O/N=C(\N)c1ccncc1 | 21% | 14% | 70% | 28% |  |
| CCCCCCCCCCCCCCCCS(=O)(=O)O/N=C(\N)c1ccccn1 | 1% | 4% | inactive | 21% |  |
| CCCS(=O)(=O)O/N=C(\N)c1ccccn1 | 1% | 6% | 83% | inactive |  |
| Cc1ccc(S(=O)(=O)O/N=C(\N)c2ccccn2)cc1 | 4% | 5% | 72% |  | 80 |
| N/C(=N\O)c1ccc([N+](=O)[O-])cc1 | 4% | 3% | 85% | 41% |  |
| NC(=NOS(=O)(=O)c1ccc([N+](=O)[O-])cc1)c1ccncc1 | 20% | 13% | 0% | 49% |  |
| CC(Cc1ccc(O)c(O)c1)C(C)Cc1ccc(O)c(O)c1 (stereo unspecified) | 81% | 77% |  |  |  |
| N/C(=N\O)c1ccccn1 | 14% | 11% | 81% | inactive |  |
| N/C(=N\OS(=O)(=O)c1ccc([N+](=O)[O-])cc1)c1ccc([N+](=O)[O-])cc1 | 38% | 34% | inactive |  | 66.5 |
| N/C(=N\OS(=O)(=O)c1ccccc1)c1ccc([N+](=O)[O-])cc1 | 8.4% | 4% | 34% | 5% |  |
| CCCS(=O)(=O)O/N=C(\N)c1ccncc1 | 4% | inactive | 66% | inactive |  |
| CCCS(=O)(=O)O/N=C(\N)c1ccc([N+](=O)[O-])cc1 | 19% | 10% | 75% | 22% |  |
| CCCCCCCCCCCCCCCCS(=O)(=O)O/N=C(\N)c1cccnc1 | 16% | 7% | 69% |  | 70 |
